# Results: ChEMBL document CHEMBL4033657, “N-Aryl-N'-ethyleneaminothioureas effectively inhibit acetylcholinesterase 1 from disease-transmitting mosquitoes” (Eur J Med Chem, 2017)
# Legend:
# [1] = biological target: Acetylcholinesterase (Anopheles gambiae) (UniProt Q869C3); experiment: (§1) Inhibition of recombinant full length Anopheles gambiae AChE1 expressed in baculovirus-infected Sf9 insect cells using acetylthiocholine iodide as substrate measured over 60 secs by Ellman's method
# Acetylcholinesterase [2] = biological target: T1, Acetylcholinesterase (Anopheles gambiae, UniProt Q869C3); experiment: as §1
# Acetylcholinesterase [3] = biological target: Acetylcholinesterase (Homo sapiens, UniProt P22303); experiment: Inhibition of recombinant human AChE expressed in HEK293F cells using acetylthiocholine iodide as substrate measured over 60 secs by Ellman's method; design: species or system HEK293
# Anopheles gambiae [4] = experiment: Insecticidal activity against five days old adult Anopheles gambiae Kisumu assessed as mortality at 10 mM applied topically on upper part of pronotum after 48 hrs (reference value: 14 to 22%); format: functional; settings: topical
# Aedes aegypti [5] = experiment: Insecticidal activity against 3rd instar larvae of Aedes aegypti Mombasa assessed as mortality at 50 uM administered via de-chlorinated tap water after 48 hrs (reference value: 0 to 4%); format: functional
# Aedes aegypti [6] = experiment: Insecticidal activity against five days old adult Aedes aegypti Mombasa assessed as mortality at 2 mM applied topically on upper part of pronotum after 48 hrs (reference value: 3 to 12%); format: functional; settings: topical
# Aedes aegypti [7] = experiment: Inhibition of recombinant full length Aedes aegypti AChE1 expressed in baculovirus-infected Sf9 insect cells at 1 mM using acetylthiocholine iodide as substrate measured over 60 secs by Ellman's method
# Summary of the method: (§2)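 Secreted, non-purified recombinant enzyme in growth medium, tested as enzyme source. Ellman assay at 30 °C in 0.1 M phosphate buffer pH 7.4 with 0.2 mM DTNB and 1 mM acetylthiocholine iodide; A412 followed over 60 s. Compound (100 mM DMSO stock) tested at eight concentrations, maximum 1 mM. Activity set relative to eight uninhibited controls per plate; IC50 from three-parameter variable-slope fit; 2-3 independent replicates.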
# Anopheles gambiae [8] = experiment: Insecticidal activity against five days old adult Anopheles gambiae Kisumu assessed as mortality at 0.2 nmol applied topically on upper part of pronotum after 24 hrs; format: functional
# Anopheles gambiae [9] = experiment: Insecticidal activity against five days old adult Anopheles gambiae Kisumu assessed as mortality at 2 mM applied topically on upper part of pronotum after 48 hrs (reference value: 13 to 38%); format: functional; settings: topical
# Aedes aegypti [10] = experiment: Insecticidal activity against five days old adult Aedes aegypti Mombasa assessed as mortality at 10 nmol applied topically on upper part of pronotum after 24 hrs; format: functional
# Anopheles gambiae [11] = experiment: Insecticidal activity against five days old adult Anopheles gambiae Kisumu assessed as mortality at 10 nmol applied topically on upper part of pronotum after 24 hrs; format: functional
# Anopheles gambiae [12] = experiment: Insecticidal activity against 3rd instar larvae of Anopheles gambiae Kisumu assessed as mortality at 500 uM administered via de-chlorinated tap water after 24 hrs; format: functional
# Summary of the method: (§3)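 Kenyan strains were reared at 27-28 °C, about 80% humidity, 12/12 h light. Per compound and concentration, 25 third-instar larvae were placed in 100 ml de-chlorinated water containing the compound and kept under insectary conditions. The negative control was plain water; the positive control was propoxur at 25 µM. Mortality was scored at 24 h; 75 treated and 50 control larvae in total.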
# Anopheles gambiae [13] = experiment: Insecticidal activity against five days old adult Anopheles gambiae Kisumu assessed as mortality at 2 mM applied topically on upper part of pronotum after 24 hrs (reference value: 3 to 17%); format: functional; settings: topical
# Aedes aegypti [14] = experiment: Insecticidal activity against 3rd instar larvae of Aedes aegypti Mombasa assessed as mortality at 50 uM administered via de-chlorinated tap water after 24 hrs; format: functional; summary of the method: as §3
# Anopheles gambiae [15] = experiment: Insecticidal activity against five days old adult Anopheles gambiae Kisumu assessed as mortality at 100 mM applied topically on upper part of pronotum after 48 hrs (reference value: 15 to 24%); format: functional; settings: topical
# Aedes aegypti [16] = experiment: Insecticidal activity against five days old adult Aedes aegypti Mombasa assessed as mortality at 10 mM applied topically on upper part of pronotum after 24 hrs (reference value: 3 to 15%); format: functional; settings: topical
# Anopheles gambiae [17] = experiment: Insecticidal activity against 3rd instar larvae of Anopheles gambiae Kisumu assessed as mortality at 50 uM administered via de-chlorinated tap water after 48 hrs; format: functional
# Anopheles gambiae [18] = experiment: Insecticidal activity against five days old adult Anopheles gambiae Kisumu assessed as mortality at 100 mM applied topically on upper part of pronotum after 24 hrs (reference value: 9 to 10%); format: functional; settings: topical
# Aedes aegypti [19] = experiment: Insecticidal activity against 3rd instar larvae of Aedes aegypti Mombasa assessed as mortality at 500 uM administered via de-chlorinated tap water after 48 hrs (reference value: 0 to 2%); format: functional
# Aedes aegypti [20] = experiment: Insecticidal activity against five days old adult Aedes aegypti Mombasa assessed as mortality at 100 mM applied topically on upper part of pronotum after 48 hrs (reference value: 7 to 8%); format: functional; settings: topical
# [21] = biological target: Acetylcholinesterase (Anopheles gambiae) (UniProt Q869C3); experiment: Inhibition of recombinant full length Anopheles gambiae AChE1 expressed in baculovirus-infected Sf9 insect cells at 1 mM using acetylthiocholine iodide as substrate measured over 60 secs by Ellman's method; summary of the method: as §2
# Aedes aegypti [22] = experiment: Insecticidal activity against five days old adult Aedes aegypti Mombasa assessed as mortality at 10 mM applied topically on upper part of pronotum after 48 hrs (reference value: 3 to 15%); format: functional; settings: topical
# Anopheles gambiae [23] = experiment: Insecticidal activity against 3rd instar larvae of Anopheles gambiae Kisumu assessed as mortality at 500 uM administered via de-chlorinated tap water after 48 hrs; format: functional
# Aedes aegypti [24] = experiment: Insecticidal activity against five days old adult Aedes aegypti Mombasa assessed as mortality at 0.2 nmol applied topically on upper part of pronotum after 24 hrs; format: functional
# Anopheles gambiae [25] = experiment: Insecticidal activity against 3rd instar larvae of Anopheles gambiae Kisumu assessed as mortality at 50 uM administered via de-chlorinated tap water after 24 hrs; format: functional; summary of the method: as §3
# Acetylcholinesterase [26] = biological target: T1, Acetylcholinesterase; experiment: Inhibition of AChE1 in Anopheles gambiae head extract using acetylthiocholine iodide as substrate measured over 60 secs by Ellman's method
# [27] = Selectivity ratio of IC50 for recombinant human AChE expressed in HEK293F cells to IC50 for recombinant full length Anopheles gambiae AChE1 expressed in baculovirus-infected Sf9 insect cells
# Summary of the method: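 Ratio of the hAChE IC50 divided by the higher of the AgAChE1 or AaAChE1 IC50. Each IC50 came from an Ellman assay (1 mM acetylthiocholine, 0.2 mM DTNB, pH 7.4, 30 °C) with eight concentrations up to 1 mM, using 2-3 replicates.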
# Aedes aegypti [28] = experiment: Insecticidal activity against five days old adult Aedes aegypti Mombasa assessed as mortality at 1 nmol applied topically on upper part of pronotum after 24 hrs; format: functional
# Aedes aegypti [29] = experiment: Insecticidal activity against five days old adult Aedes aegypti Mombasa assessed as mortality at 100 mM applied topically on upper part of pronotum after 24 hrs (reference value: 3%); format: functional; settings: topical
# Aedes aegypti [30] = experiment: Insecticidal activity against five days old adult Aedes aegypti Mombasa assessed as mortality at 2 mM applied topically on upper part of pronotum after 24 hrs (reference value: 2 to 10%); format: functional; settings: topical
# Acetylcholinesterase [31] = biological target: Acetylcholinesterase (Anopheles gambiae, UniProt Q869C3, G122S); experiment: Inhibition of recombinant full length Anopheles gambiae AChE1 G122S mutant expressed in baculovirus-infected Sf9 insect cells using acetylthiocholine iodide as substrate measured over 60 secs by Ellman's method
# Anopheles gambiae [32] = experiment: Insecticidal activity against five days old adult Anopheles gambiae Kisumu assessed as mortality at 10 mM applied topically on upper part of pronotum after 24 hrs (reference value: 8 to 16%); format: functional; settings: topical
# Aedes aegypti [33] = experiment: Insecticidal activity against 3rd instar larvae of Aedes aegypti Mombasa assessed as mortality at 500 uM administered via de-chlorinated tap water after 24 hrs; format: functional; summary of the method: as §3
# [34] = (§4) Inhibition of recombinant full length Aedes aegypti AChE1 expressed in baculovirus-infected Sf9 insect cells using acetylthiocholine iodide as substrate measured over 60 secs by Ellman's method; summary of the method: as §2
# Aedes aegypti [35] = experiment: as §4; summary of the method: as §2
# Acetylcholinesterase [36] = biological target: T1, Acetylcholinesterase; experiment: Inhibition of AChE1 in Anopheles gambiae body extract using acetylthiocholine iodide as substrate measured over 60 secs by Ellman's method
# Anopheles gambiae [37] = experiment: Insecticidal activity against five days old adult Anopheles gambiae Kisumu assessed as mortality at 1 nmol applied topically on upper part of pronotum after 24 hrs; format: functional
# Anopheles gambiae [38] = experiment: Insecticidal activity against 3rd instar larvae of Anopheles gambiae Kisumu assessed as mortality at 25 uM administered via de-chlorinated tap water after 24 hrs; format: functional; summary of the method: as §3
# Anopheles gambiae [39] = experiment: Insecticidal activity against 3rd instar larvae of Anopheles gambiae Kisumu assessed as mortality at 25 uM administered via de-chlorinated tap water after 48 hrs; format: functional
# Anopheles gambiae [40] = experiment: Insecticidal activity against five days old adult Anopheles gambiae Kisumu assessed as mortality at 6.25 ng applied topically on upper part of pronotum after 24 hrs; format: functional
compound,measurement,setting,value
COc1ccccc1NC(=S)NCCN(C)C,inhibition,[1],Dose-dependent effect
same,IC50,Acetylcholinesterase [2],7.1 µM
same,IC50,Acetylcholinesterase [3],120 µM
same,mortality at 10000 µM,Anopheles gambiae [4],20%
same,mortality at 50 µM,Aedes aegypti [5],7%
same,mortality at 2000 µM,Aedes aegypti [6],13%
same,inhibition,Aedes aegypti [7],50%
same,mortality,Anopheles gambiae [8],16%
same,mortality at 2000 µM,Anopheles gambiae [9],23%
same,mortality,Aedes aegypti [10],10%
same,mortality,Anopheles gambiae [11],57%
same,mortality at 500 µM,Anopheles gambiae [12],3%
same,mortality at 2000 µM,Anopheles gambiae [13],16%
same,mortality at 50 µM,Aedes aegypti [14],7%
same,mortality at 100000 µM,Anopheles gambiae [15],73%
same,mortality at 10000 µM,Aedes aegypti [16],10%
same,mortality at 50 µM,Anopheles gambiae [17],7%
same,mortality at 100000 µM,Anopheles gambiae [18],61%
same,mortality at 500 µM,Aedes aegypti [19],7%
same,mortality at 100000 µM,Aedes aegypti [20],18%
same,inhibition,[21],50%
same,mortality at 10000 µM,Aedes aegypti [22],15%
same,mortality at 500 µM,Anopheles gambiae [23],3%
same,mortality,Aedes aegypti [24],8%
same,mortality at 50 µM,Anopheles gambiae [25],5%
same,IC50,Acetylcholinesterase [26],7.1 µM
same,Ratio IC50,[27],17
same,mortality,Aedes aegypti [28],10%
same,mortality at 100000 µM,Aedes aegypti [29],10%
same,mortality at 2000 µM,Aedes aegypti [30],8%
same,IC50,Acetylcholinesterase [31],50 µM
same,mortality at 10000 µM,Anopheles gambiae [32],9%
same,mortality at 500 µM,Aedes aegypti [33],5%
same,IC50,[34],6 µM
same,inhibition,Aedes aegypti [35],Dose-dependent effect
same,IC50,Acetylcholinesterase [36],7.6 µM
same,mortality,Anopheles gambiae [37],0%
CNC(=O)Oc1ccccc1OC(C)C [PROPOXUR],mortality at 25 µM,Anopheles gambiae [38],100%
same,mortality at 25 µM,Anopheles gambiae [39],100%
same,mortality,Anopheles gambiae [40],100%
